H69AR inhibit: blocks growth of human H69AR lung tumor cells; H69AR lung tumor viability, ATP luminescence, 72 h; active compounds read low; viability, % at 10 µM; 85,000 tested, 6% active; AID 598;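 active = viability at or below 40%; inactive = viability above 40%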;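 note: multidrug resistant small cell line overexpressing MRP-1 efflux transporter; 100% = mean luminescence of untreated control wells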
HUVEC prolif 384: blocks proliferation of human endothelial cells. HUVEC proliferation, CellTiter-Glo luminescence, 72 h; active compounds read low. viability, % at 10 µM (by protocol). 86,000 tested, 1.1% active;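 active = viability at or below 30%; inactive = viability above 30%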;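 note: 100% = median luminescence of DMSO-only cell control wells on each plate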
Fibroblast inh: blocks proliferation of human lung fibroblasts; LL 47 human lung fibroblast viability, ATP luminescence; active compounds read low; viability, % at 10 µM; 85,000 tested, 1.1% active; AID 719;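 active = viability at or below 50% in the single dose screen; inactive = viability above 50%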;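 note: compound exposure lasted 72 h before the ATP readout; 100% = median luminescence of untreated cell-only wells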
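Assay system: human lung fibroblast line LL 47, low passage. Input: 1,150 fibroblasts seeded per well. Times: overnight cell rest, 72 h compound treatment at 37 °C. Evaluation: % viability of median cell-only signal. Technique: luminescent ATP detection, CellTiter-Glo. Control set: cell-only wells, no compound.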
PTK2B oligo ant: blocks oligomerization of human Pyk2 in cells. Q14289. Q293 cells, Pyk2 FERM NanoBiT luminescence; active compounds read low. z-score (the deposit names both 25 µM and 10 µM). 99,000 tested, 0.83% active;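 active = Z-score of -3 or lower, scaled per plate to the spread of control and sample wells; inactive = z-score above -3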;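 note: negative z-score means lost luminescence so less FERM oligomerization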
Target sequence (Q14289 whole entry, looked up): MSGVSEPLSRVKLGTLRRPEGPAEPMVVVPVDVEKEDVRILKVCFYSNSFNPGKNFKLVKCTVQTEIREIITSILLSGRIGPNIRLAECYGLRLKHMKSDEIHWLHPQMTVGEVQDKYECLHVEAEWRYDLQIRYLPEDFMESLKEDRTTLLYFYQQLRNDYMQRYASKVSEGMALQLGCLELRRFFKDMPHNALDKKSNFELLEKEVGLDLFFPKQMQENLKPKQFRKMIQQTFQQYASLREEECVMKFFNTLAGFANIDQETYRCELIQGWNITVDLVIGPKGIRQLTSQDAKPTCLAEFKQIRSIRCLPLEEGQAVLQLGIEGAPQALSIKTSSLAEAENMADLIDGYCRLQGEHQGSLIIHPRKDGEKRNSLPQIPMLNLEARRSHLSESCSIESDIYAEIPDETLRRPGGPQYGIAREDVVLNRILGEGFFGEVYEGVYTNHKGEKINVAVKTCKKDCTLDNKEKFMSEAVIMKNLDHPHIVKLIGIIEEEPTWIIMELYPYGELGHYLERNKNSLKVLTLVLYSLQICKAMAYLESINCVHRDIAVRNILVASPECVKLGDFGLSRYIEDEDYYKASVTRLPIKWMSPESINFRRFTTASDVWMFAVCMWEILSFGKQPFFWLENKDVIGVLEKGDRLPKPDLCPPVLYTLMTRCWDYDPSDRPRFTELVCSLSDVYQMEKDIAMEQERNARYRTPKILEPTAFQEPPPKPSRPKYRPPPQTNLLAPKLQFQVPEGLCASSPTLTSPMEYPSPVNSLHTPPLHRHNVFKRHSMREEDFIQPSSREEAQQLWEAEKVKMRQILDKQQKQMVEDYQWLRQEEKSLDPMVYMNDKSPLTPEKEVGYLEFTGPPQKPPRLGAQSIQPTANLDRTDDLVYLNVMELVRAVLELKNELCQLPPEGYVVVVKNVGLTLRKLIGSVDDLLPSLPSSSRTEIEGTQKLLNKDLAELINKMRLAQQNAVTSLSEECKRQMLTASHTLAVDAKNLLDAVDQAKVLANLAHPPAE
MT1-MMP txn act: MT1-MMP promoter transcription activation | 86,000 tested, 0.16% active | activation factor at 10 µM | HT1080 MT1-MMP promoter luciferase reporter, luminescence, overnight; active compounds read high;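 active = activation factor of at least 2 for MT1-MMP transcription at 10 µM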
Jurkat viability: cytotoxicity toward Jurkat cells. inhibition, % at 4 µM. Jurkat E6.1 viability, ATP luminescence, 48 h. AID 463. 56,000 tested, 1.2% active;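 active = inhibition above the mean inhibition of all tested compounds plus 3 SD, cut at about 28% in these data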
An asterisk follows results filed as active; x = no result shown. Shown are actives, neighbours in structure and some others; about 5.9% of the full set was active somewhere.

SMILES	H69AR inhibit	HUVEC prolif 384	Fibroblast inh	PTK2B oligo ant	MT1-MMP txn act	Jurkat viability
N=c1cc(C2(O)CCCCC2)n2c(nc3ccccc32)s1	6.8*	65.0	96.5	0.07	0.2	x
CC(C)(C)n1nnnc1C(c1cccs1)N1CCCc2ccccc21 (centres undefined)	100.1	109.3	96.2	0.29	1.2	0.6
CCOC(=O)CNC(=O)CSc1nc2nc(C)c(Br)cc2[nH]1	x	94.8	99.7	0.57	1.1	-1.3
COC1(OC)C(/C=C/c2ccc(C)cc2)C(C#N)(C#N)C1(OC)OC (centres undefined)	12.2*	87.4	54.5	-1.1	1	x
Cc1ccccc1NC(=O)CSC(N)=O	59.6	45.2	111.0	0.13	1.1	x
CCCc1nc2ccccc2c(=O)n1/N=C/c1c(C)[nH]n(-c2ccc(C)cc2)c1=O	27.1*	64.3	87.8	-0.78	1.1	20.5
CCOc1ccc(NCc2nnc(SCC(=O)Nc3cc(C)on3)n2-c2ccc(OC)cc2)cc1	75.7	85.7	98.7	-0.62	1.1	-5.1
CCN(CC)c1ccc2cc(-c3nnc(-c4ccccc4)o3)c(=O)oc2c1	21.9*	57.1	72.3	-1.85	2*	x
COc1ccccc1C(c1nnnn1Cc1ccccc1)N1CCN(c2nc3ccccc3s2)CC1 (centres undefined)	71.9	103.2	100.5	-3.83*	1.1	2.6
O=[N+]([O-])c1cccc(-c2nc(-c3cccs3)c(-c3cccs3)[nH]2)c1	x	x	x	-2.31	x	x
CSc1ccc(-c2nnn(CC(=O)NCc3ccccc3)n2)cc1	25.1*	70.1	92.0	0.32	1.1	x
O=C1/C(=C\c2ccc3ccccc3c2)CCCc2ccccc21	17.1*	64.0	63.8	0.08	1.6	x
COc1ccc2[nH]c3nc(SCc4nnc(-c5ccccc5)o4)nnc3c2c1	9.3*	65.3	101.2	-0.25	1.3	3.0
CCN1CCN(c2ncc(C(=O)Nc3cc(Cl)ccc3OC)c3ccccc23)CC1	12.3*	19.4*	68.5	-0.74	1.1	11.2
COc1cc(/C=C2/SC(=NCc3ccccc3)N(Cc3ccccc3)C2=O)ccc1O	x	x	x	-0.64	x	x
Cc1ccc(CNS(=O)(=O)/C=C/c2ccc3c(c2)OCO3)cc1	x	x	x	0.74	x	x
COC(=O)c1ccc(C(NC(=O)OCc2ccccc2)/C(F)=C/[C@@H](C)C(=O)N2CCN(C)CC2)cc1 (some centres undefined)	x	x	x	x	1.5	x
Cc1cccc(C)c1NC(=O)C(c1ccc([N+](=O)[O-])cc1)N(C)C(=O)c1ccccn1 (centres undefined)	x	x	x	0.07	x	x
C=CCn1c(COc2ccc3c(c2)CCCC3)nnc1SCC(=O)Nc1cccc(SC)c1	x	x	x	-0.42	x	x
COc1cc(-c2nc3ccccc3s2)ccc1O	39.6*	50.2	90.3	0.24	1.6	x
Cc1ccc2oc(-c3ccccc3)nc2c1	97.0	95.9	92.8	0.33	x	x
O=C(Nc1nc2ccccc2[nH]1)c1ccccc1	31.9*	68.4	68.4	0.14	x	x
O=C(Nc1sc2c(c1C(=O)NCc1cccnc1)CCCC2)c1ccco1	84.0	98.6	105.4	-1.98	1.3	10.9
Cc1ccc(C2CC2C(=O)NNC(=S)Nc2cccc(Cl)c2)cc1 (centres undefined)	16.7*	69.1	91.3	-1.38	1.3	x
CN(C)C(=O)Cn1c(SCC(=O)NC2CCCCC2)nc2ccccc21	101.9	102.3	100.1	0.08	1.1	2.8
SMILES	H69AR inhibit	HUVEC prolif 384	Fibroblast inh	PTK2B oligo ant	MT1-MMP txn act	Jurkat viability
N#Cc1nc(-c2ccc(OCc3ccccc3)cc2)oc1NCCCn1ccnc1	6.5*	5.8*	92.4	-0.71	1	-8.0
COc1ccc(-c2nc3ccccc3s2)cc1O	45.1	82.2	94.3	-0.61	0.1	-4.4
N=c1ncn(CC(O)CO)c2nc(N3CCOCC3)[nH]c12 (centres undefined)	x	x	x	-0.09	x	x
CCC(C)n1c(NC(=O)c2ccccc2)c(C#N)c2nc3ccccc3nc21 (centres undefined)	2.9*	51.4	100.9	-0.5	1.1	x
O=C(Nc1c(F)cccc1F)c1cnc(N2CCN(c3ccccn3)CC2)c2ccccc12	50.3	60.6	91.7	-3.6*	1	x
Cc1c(C(=O)N(C)Cc2ccccc2)oc2ccc(S(=O)(=O)N3CCCC3)cc12	39.2*	95.5	87.9	-0.3	1	x
COC(=O)c1c(NC(=O)CN2CCN(Cc3ccc4c(c3)OCO4)CC2)sc(C)c1C	1.9*	61.7	84.0	-0.02	1.2	12.2
Cc1nnc2sc(-c3ccc(NC(=O)c4ccc(-c5ccc(Cl)cc5Cl)o4)cc3)nn12	8.2*	28.4*	59.1	0.63	1.2	-1.1
COc1ccc(-n2c(Cc3cccn3C)nnc2SCC(=O)Nc2ccc3c(c2)OCO3)cc1	76.7	94.8	98.0	x	1.1	0.0
O=C(Oc1cc(=O)n2ccccc2n1)c1ccccc1	x	x	x	-0.04	x	x
Cc1cc(-c2ccco2)c(C#N)c2nc3ccccc3n12	53.4	97.4	92.9	-0.04	1.1	x
Nc1c(C(=O)NCCN2CCOCC2)c2nc3ccccc3nc2n1-c1ccccc1	35.7*	95.9	97.9	1.1	1	-0.8
COc1ccc(-n2nnc3c(SCC(=O)N4CCCc5ccccc54)ncnc32)cc1	62.1	85.3	96.7	x	1	1.3
c1ccc2c(c1)[nH]c1c(N3CCC4(CC3)OCCO4)ncnc12	39.5*	77.0	89.3	0.29	1.2	x
COc1ccc(/C=N/NC(=O)c2ccc3ccccc3c2)cc1OS(=O)(=O)c1ccc(NC(C)=O)cc1	x	x	x	-2.39	x	x
O=C1NCCCc2c1oc1ccc(O)cc21	65.4	101.8	104.8	-0.37	1.2	1.0
CCC1(C)Cc2c(sc3c2c(=O)n(C)c2nnc(SCC(=O)c4ccccc4)n32)CO1 (centres undefined)	4.2*	83.0	35.2*	-0.24	1	0.3
C=CCn1c(=O)c2c3c(sc2n2c(Nc4ccccc4)nnc12)CCCC3	101.1	104.0	107.0	-3.72*	1	x
CCN(CC)c1ccc(/C=C(/C#N)c2nc3ccccc3[nH]2)c(OC(C)C)c1	x	x	x	-3.44*	x	x
COc1ccc(CNC(=O)C(c2ccc(C)o2)N(Cc2cccs2)C(=O)Cc2cccs2)cc1 (centres undefined)	23.7*	71.0	96.0	0.76	1.2	x
O=C(Nc1ccccc1)N1CCC(c2nc(-c3ccc(S(=O)(=O)N4CCOCC4)cc3)no2)CC1	82.1	62.4	60.5	1.05	1.1	32.9*
Cc1cccc(C(=O)/C=C2/c3ccccc3CC(C)(C)N2C)c1	x	x	x	0.48	x	x
COc1ccc(CNC(=O)C(C)Cc2ccccc2)cc1O (centres undefined)	x	x	x	x	1	x
COc1ccccc1NC(=O)CSC(N)=O	27.8*	55.6	89.4	-0.43	1	x
COc1ccccc1Nc1nc(N)nc(CN2CCOCC2)n1	61.6	106.2	95.8	x	1	-10.4
c1ccc(-c2cc3c(ccc4nonc43)nn2)cc1	101.3	94.0	x	-0.32	1.1	-12.9
CCn1c(SCC(=O)Nc2ccc(OCc3ccccc3)cc2)nnc1-c1ccco1	x	102.8	98.3	-0.15	1.1	0.7

Bioassay records (PubChem BioAssay)
